Measured values: ChEMBL document CHEMBL4513216, “Probing the Open Global Health Chemical Diversity Library for Multistage-Active Starting Points for Next-Generation Antimalarials” (ACS Infect Dis, 2020)

Assay: Toxicity liver stage against HepG2, at 10uM
Format: cell-based
Set-up: test concentration 10 uM, cell line HepG2-A16-CD81EGFP
Settings: human, HepG2-A16-CD81EGFP cells; read-out: INHIBITION
Procedure, shortened: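 Uninfected HepG2-A16-CD81EGFP cells, 3 × 10^3 per well, 1536-well, plated on prespotted compound at 10 μM final, parasite-free screening media added to match infected plates; puromycin 10 μM positive, DMSO 0.5% negative; run in parallel with 48 h PbLuc assay at 37 °C, 5% CO2; viability by CellTiter-Glo luminescence, normalized to controls.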

SMILES | cytotoxicity at 10 µM [%]
Cc1ccsc1C(=O)NC1CCS(=O)(=O)c2ccccc21 (centres undefined) | 2.93
CN1CC=C(c2noc(CCC(=O)N3CCCC3)n2)CC1 | 4.87
COc1ccc(NC(=O)N2CCCC2c2ccco2)c(OC)c1 (centres undefined) | 10.8
Nc1nc2c(c3c1C(=O)NC3=O)CCC2 | -4.21
CCOC(=O)c1nc(COc2c(C)occc2=O)no1 | 3.79
Cn1c(C(=O)Nc2nc[nH]n2)cc2ccccc21 | 1.24
COCC(C)(O)CNC(=O)Nc1cccc(OC)c1OC (centres undefined) | -2.75
N#Cc1ccccc1NC(=O)C1CN(C(=O)c2ccc3c(c2)OCO3)C1 | -8.64
O=S1(=O)N=C(SCc2ccc(Cl)cc2)Nc2ccc(F)cc21 | 27.6
CCCNC(=O)c1cc2c([nH]c1=O)CC(c1cccs1)CC2=O (centres undefined) | 50.9
Cc1nc(NC2CCCC2)c2c(n1)c(C)nn2C | 14.1
CCn1nc(C)c(CNC(=O)c2nnc3ccc(OC)cc3n2)c1C | 6.58
Cc1nn(C)c2cnn(CCCNS(=O)(=O)Cc3ccccc3)c12 | 0.999
CC(=O)N1CCC(c2cncc(N3CCOCC3)n2)CC1 | 3.66
O=C1CCC[C@]2(CN(S(=O)(=O)N3CCOCC3)C[C@H]2c2cccnc2)N1 | -0.701
CC(=O)N1CCC(c2cncc(Oc3ccccc3)n2)CC1 | 6.05
NCCn1nc(C2CCN(C(=O)CC3CCCCC3)C2)c2nccnc21 (centres undefined) | -0.645
CCc1nnsc1C(=O)NCc1nnc2n1CCCCC2 | 0.136
Cc1nc2n(n1)CC(Nc1ncnc3c1CCC3)CC2 (centres undefined) | -44.1
CC(C#N)CN(C)Cc1c(Cl)ccc2cccnc12 (centres undefined) | -39
CC(=O)NC(Cc1c[nH]c2cc(F)ccc12)C(=O)Nc1cnn(C)c1 (centres undefined) | 13.9
CC(C)n1nnnc1-c1ccc(NC(=O)CC(F)(F)F)cc1F | 6.62

SMILES | cytotoxicity at 10 µM [%]
O=C(CCCc1nc2ccccc2[nH]1)N1CCCC1c1ccccn1 (centres undefined) | 0.219
COc1cc(C(C)=O)ccc1OCC(=O)c1cccn1C | 13.6
CC(C)COCCNC1CCN(c2ccccn2)CC1 | -2.12
Cc1noc(C)c1S(=O)(=O)N(CC(N)=O)CC(C)C | -6.46
O=C(CNc1cc(-n2cnnn2)ccc1F)Nc1ccccc1Cl | 11.7
O=C(NCCCN1CCOCC1)c1ccc(-c2ccccc2)[nH]c1=O | -2.48
COc1c(CNCc2ccc(CN3CCOCC3)cc2)c(C)nn1C | -11.8
CN(C)C(=O)C1CCN(c2cncc(-n3cccn3)n2)CC1 | -10.9
CN(CC(=O)Nc1ccncc1)CC1CCCN1c1cccnn1 (centres undefined) | -2.01
CCN(CC1CN(Cc2nccn2CC)CCO1)c1cccnn1 (centres undefined) | -0.31
COc1ccccc1OCC(=O)Nc1ncccc1C | 0.464
CCc1noc(C(C)N(C)CC(=O)Nc2cccc(C)c2C)n1 (centres undefined) | 6.35
Cc1ccc(S(=O)(=O)NCCCN2CCC(O)CC2)c(F)c1 | 4.24
CC(C)NC(=O)CNC(=O)OC(C)(C)C | 9.39
CCN(C(=O)c1cc(C)nc2ccccc12)C1CC(=O)NC1=O (centres undefined) | 3.04
CNC(=O)NC(=O)CCSc1ccccc1Cl | -5.13
Cc1nnc(N2CCNCC2)c(C(N)=O)c1C | 3.52
CCOc1cccc(NC(=O)Cc2cccc(O)c2)n1 | -0.116
CC(NC(=O)Nc1ccc(-n2cncn2)cc1)C(=O)NC(C)(C)C (centres undefined) | 3.92
CC(C(=O)N1CCCCC1)N1CCN(c2nccs2)CC1 (centres undefined) | 22.1
CCC(C)NS(=O)(=O)Cc1cccc(NC(=O)c2ccc[nH]2)c1 (centres undefined) | 15.5
CC(c1ccc(F)c(F)c1)N(C)CCS(=O)(=O)CCC(N)=O (centres undefined) | -52.2

SMILES | cytotoxicity at 10 µM [%]
CC(C)C1CN(C(=O)c2ccc(N3CCCC3)nc2)CCS1 (centres undefined) | -4.81
CC(C)CCC(=O)N1C[C@H]2CCN[C@H]2C1 | 2.82
Cc1cc(C(=O)N2CCn3cc(CN(C)C)nc3C2)no1 | -80.5
CC1=N[C@@]2(CC[C@@H]3CN(S(=O)(=O)C4CC4)C[C@@H]32)C(=O)N1CC(C)C | -76.8
O=C1CC(c2ccncc2)C2(CCN(C(=O)c3ccnnc3)CC2)N1 (centres undefined) | -80.4
Cc1noc([C@@H]2CCO[C@@H]3CCN(Cc4nccs4)C[C@@H]32)n1 | -75.8
COCC(=O)N1CC[C@@H](N2CCN(C)CC2)[C@@H]1Cc1ccccc1 | -66.1
Cn1cccc1C(=O)N1C[C@@H](OCc2cccnc2)[C@H]2OCCC[C@H]21 | 7.06
Cn1cccc1C(=O)N1CC[C@H]2C[C@@H](c3ccncn3)O[C@@H]2C1 | 0.77
Fc1cnc(N2CCOCC3(CCCN(c4nncs4)C3)C2)nc1 (centres undefined) | 2.01
Cc1ccc(C(=O)N2C[C@@H](OCC3CCOCC3)[C@H]3OCCC[C@H]32)o1 | -3.55
O=C(c1ccc2nccnc2c1)N1CCN(CCO)[C@@H]2CS(=O)(=O)C[C@@H]21 | -10.4
O=C(Cc1ccc(O)c(F)c1)N1CCC2(CCNCC2)CC1 | -7.43
Cc1nc(N(C)C)nc(N(C)CCc2ccncc2)c1C | 1.37
C[C@@H]1CN(CCC(=O)NCc2ccccc2Cl)CC[C@@]1(O)C1CCC1 | -3.21
CC(C)(C)NC(=O)[C@@H]1Cc2ccccc2CN1Cc1cccs1 | -2.14
COc1ccc(C(O)C(=O)N2CCC(c3nccn3C(C)C)CC2)cc1 (centres undefined) | -0.355
CC(C)c1nc(CN(C)C(=O)c2ccccc2C2CCNC2)cs1 (centres undefined) | 4.46
Cc1n[nH]c(C)c1CCc1ccc(S(C)(=O)=O)cc1 | 6.29
C=C(C)COc1ccccc1C(=O)NCCc1cc(O)nc(C)n1 | -0.355
CN1CC2(CCN(C(=O)Cc3ccc(O)c(F)c3)CC2)CC1=O | 1.87
O=C(O)C1c2nc[nH]c2CCN1CC(c1ccccc1)c1ccccc1 (centres undefined) | -7.97

SMILES | cytotoxicity at 10 µM [%]
CCn1c(CC2CCN(S(=O)(=O)c3cccs3)CC2)nn(C)c1=O | 3.63
CN(C)C(=O)c1noc2c1CN(C(=O)CCCN1CCCCC1)CC2 | -10.5
CCC(O)c1nc2c([nH]1)CC(C)(C)CNC2=O (centres undefined) | 9.55
CCn1cc(-c2n[nH]c(=O)n2-c2ccc(OC)c(OC)c2)c(C)n1 | -9.91
CCc1cn[nH]c1C1CCCN(C(=O)c2cc(C#N)c(=O)[nH]c2C)C1 (centres undefined) | -1.3
Cc1cc(NCCS(C)(=O)=O)nc2cc3c(cc12)CCC3 | 8.05
NCC1CN(c2nc(-c3ccccc3)nc3c2CCNCC3)CCO1 (centres undefined) | -14.9
CCNC(=O)[C@@H]1C[C@@H](NC(=O)Cc2ccccn2)CN1CCCSC | -6.72
Cc1nc(CN2CCCC(NCc3ccc4ccccc4c3)C2)no1 (centres undefined) | -0.375
CCc1noc(CNc2ccc(C(=O)N3CCCC3)cc2C)n1 | -8.25
Cc1ccc(-c2nc(C(=O)NCC3CCOC3)cs2)cc1 (centres undefined) | -8.32
O=C(C1CCOC1)N1CCN(Cc2ccc3c(c2)CCO3)CC1 (centres undefined) | 0.28
OCCn1nccc1C1CCN(CCOc2ccccc2)CC1 | -0.121
O=C1COc2cc(C(=O)NS(=O)(=O)c3ccc(F)c(F)c3)ccc2N1 | -2.34
O=C(c1csc(-c2ncccn2)n1)N1CCCC1Cn1cccn1 (centres undefined) | 0.533
CC(C)(C)C(=O)NCCC(=O)N1CCC(Nc2cccnn2)CC1 | -4.11
O=C(c1ccc(N2CCOCC2)cc1)N1CCCC(n2ccnc2)C1 (centres undefined) | -6.78
COc1cc(/C=C/c2ncc(C(=O)O)s2)cc(Cl)c1OC | 8.01
Cc1cnc(C(=O)N2CCCC(n3cncn3)C2)cn1 (centres undefined) | -2.97
Cc1cccc(C(=O)NCc2ccc(S(N)(=O)=O)cc2)n1 | -4.25
Cc1nc(C)n(CC2CCCN(CCOc3cccc(C#N)c3)C2)n1 (centres undefined) | -6.53
c1ccc(OCc2ccncc2)c(CNC2CCc3ncnn3C2)c1 (centres undefined) | -2.35

SMILES | cytotoxicity at 10 µM [%]
c1ccc(-c2nccc(CNCC3CCCN3c3cccnn3)n2)cc1 (centres undefined) | -1.17
CCOc1ccnc(N2CCN(C(=O)c3cc(Cl)c[nH]3)CC2)n1 | -9.29
Cc1ccc(NC2CCN(C(=O)CN(C)C3CC3)CC2)nn1 | 4.64
O=C(c1cccc(OC2CCCC2)c1)N1CCCC(n2cncn2)C1 (centres undefined) | -10.3
Cc1ccc(-c2nc(CNCC3CN(C)CCO3)cs2)o1 (centres undefined) | -9.16
CN1CCC/C1=N\S(=O)(=O)c1ccc(NC(=O)c2ccc(F)cc2)cc1 | -4.84
Cc1ccc(C#N)cc1NC(=O)NC1CCCN(c2ncccn2)C1 (centres undefined) | -10.2
CN(CC1CN(Cc2cn3ccsc3n2)CCO1)c1cccnn1 (centres undefined) | 4.55
CNC(=O)C1CN(c2ccc(F)cc2)CCN1 (centres undefined) | 7.9
CCn1nc(C)c(CN(CCCOC)Cc2ccccn2)c1C | 5.23
CCOC[C@H]1CC[C@H]2[C@H](CCN2C(=O)c2ccncc2F)O1 | -6.96
Cc1nnc(N2CC[C@H](OCC3CC3)[C@@H](Cc3ccccc3)C2)s1 | 5.25
CN(Cc1ccco1)[C@@H]1CN(C(=O)c2ccnnc2)[C@@H]2CCCO[C@H]12 | -7.93
COc1ncccc1CN1C[C@H]2CCN(c3ccc(C)nn3)C[C@H]2C1 | 4.59
Cn1cc(-c2ncc3c(c2C(=O)O)CCN(Cc2ccco2)C3)cn1 | 6.15
COCCN(C)C[C@@H]1CCC[C@@H]2CN(c3cc(OC)ncn3)C[C@@H]21 | 1.75
Cn1cc(C(=O)N2CC[C@@H]3[C@@H]2CCN3Cc2cccc(C#N)c2)cn1 | -71.3
CCN(CC)c1ncnc2c1CCN(CC1CCOCC1)CC2 | -81.5
CCN1C[C@H]2[C@@H](C1)N(S(=O)(=O)c1ccccc1)CC[C@H]2OC | -75.3
CN(C)C(=O)CN1C[C@H]2CC[C@@H](C1)N(Cc1ccccc1C#N)C2 | -0.898
Cc1ccc(-c2cc(C3=NC(=CN4CCN(C)CC4)NO3)[nH]n2)cc1 | -10.5
